Measured values: ChEMBL document CHEMBL3593239, “PABA/NO lead optimization: Improved targeting of cytotoxicity to glutathione S-transferase P1-overexpressing cancer cells” (Bioorg Med Chem, 2015)
The source made the active and inactive calls. The rule behind the calls is not given here.

How the values were obtained:
HL-60 [1] = test: Induction of apoptosis in human HL60 cells assessed as activation of caspase 8 at 10 uM after 24 hrs by Western blot analysis; type: functional, cell-based
HL-60 [2] = test: Cytotoxicity against human HL60 cells assessed as growth inhibition after 72 hrs by MTT assay; type: functional, cell-based; settings: HL-60, 72 h
Outline: (§1)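 HL-60 and U937 cells from ATCC, grown per supplier protocol, seeded and exposed to increasing concentrations for 72 h. Viability was read with a Promega assay run per the manufacturer's protocol. Six repeats per concentration, three independent experiments. IC50 derived by curve fitting.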

U-937 = test: Cytotoxicity against human U937 cells assessed as growth inhibition after 72 hrs by MTT assay; type: functional, cell-based; settings: U-937, 72 h; outline: as §1
[3] = Stability of the compound in phosphate buffer assessed as first-order initial rate constant for hydrolysis at pH 7.4 at 25 degC by HPLC trapping method; type: physicochemical
[4] = target: T1, Glutathione S-transferase A1 (Homo sapiens, UniProt P08263); test: Drug metabolism in phosphate buffer assessed as ratio of GSTA1 (unknown origin)-mediated (S)-2-amino-5-((R)-1-(carboxymethylamino)-3-(4-cyano-5-hydroxy-2-nitrophenylthio)-1-oxopropan-2-ylamino)-5-oxopentanoic acid formation from nitric oxide release pathway to GSTA1 (unknown origin)-mediated (Z)-1-(4-cyano-5-hydroxy-2-nitrophenoxy)-3,3-dimethyltriaz-1-ene 2-oxide formation from nitric oxide retained pathway at 1 uM at pH 7.4 at 37 degC after 30 mins by LC-MS/MS analysis in presence of GSH; type: ADME; settings: pH 7.4, 0.5 h
T1 sequence (P08263 whole entry): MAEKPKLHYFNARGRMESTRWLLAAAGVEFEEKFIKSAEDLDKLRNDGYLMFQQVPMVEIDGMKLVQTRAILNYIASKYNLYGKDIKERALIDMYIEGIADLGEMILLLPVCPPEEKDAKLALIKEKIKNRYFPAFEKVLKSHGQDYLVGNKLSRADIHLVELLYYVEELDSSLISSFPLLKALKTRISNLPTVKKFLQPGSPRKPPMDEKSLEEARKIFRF
Outline: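 Products analysed by LC–MS. The ratio is the NO-release-pathway product over the NO-retained-pathway phenolic product.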

[5] = target: T2, Glutathione S-transferase P (Homo sapiens, UniProt P09211); test: Drug metabolism in human HL-60 cells assessed as GSTP1-mediated metabolite formation at 1 uM after 10 mins by LC-MS/MS analysis; type: ADME, cell-based; settings: hl-60, 10 min
Outline: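 HL-60 cells plated in flasks and incubated overnight at 37 °C, then treated with 1 µM compound for varying times. Cells broken by two freeze (−80 °C)/thaw (37 °C) cycles in 0.1% formic acid/acetonitrile 3:7. Precipitate spun out at 14,000g for 15 min. Supernatant filtered and analysed by LC–MS/MS on C18 with acetonitrile/water/0.1% formic acid gradient and ESI-QTOF detection.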

[6] = target: T2, Glutathione S-transferase P; test: Prodrug conversion in phosphate buffer assessed as GSTP1 (unknown origin)-mediated nitric oxide release at 1 uM at pH 7.4 at 37 degC after 1 to 30 mins by LC/MS-MS analysis; type: ADME; settings: pH 7.4, 1 µM
Outline: (§2)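 Test compound at 1 µM reacted with 4 mM GSH containing 4 nM GSTP1 in 0.1 M phosphate, pH 7.4, at 37 °C. Products identified by LC–MS traces taken at 60 s and 30 min.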

HL-60 [7] = test: Induction of apoptosis in human HL60 cells assessed as activation of caspase 7 at 10 uM after 24 hrs by Western blot analysis; type: functional, cell-based
[8] = target: T2, Glutathione S-transferase P; test: Prodrug conversion in phosphate buffer assessed as GSTP1 (unknown origin)-mediated nitric oxide release […] measured per mol of compound at pH 7.4 at 37 degC by chemiluminescence assay in presence of GSH; type: ADME
[9] = Stability of the compound in phosphate buffer assessed as pseudo-first order rate constant at pH 7.4 at 37 degC by HPLC trapping method in presence of GSH; type: physicochemical
HL-60 [10] = test: Induction of SAPK/JNK phosphorylation in human HL-60 cells at 5 to 20 uM after 24 hrs by Western blot analysis
HL-60 [11] = test: Induction of apoptosis in human HL60 cells assessed as cleavage of PARP at 10 uM after 24 hrs by Western blot analysis; type: functional, cell-based
[12] = Stability of the compound in phosphate buffer assessed as first-order initial rate constant for hydrolysis at pH 7.4 at 37 degC by HPLC trapping method; type: physicochemical
[13] = target: T2, Glutathione S-transferase P; test: Drug metabolism in phosphate buffer assessed as formation of GSTP1 (unknown origin)-mediated (S)-2-amino-5-((R)-1-(carboxymethylamino)-3-(4-cyano-5-(4-(methylamino)benzoyloxy)-2-nitrophenylthio)-1-oxopropan-2-ylamino)-5-oxopentanoic acid at 1 uM at pH 7.4 at 37 degC after 1 to 30 mins by LC-MS/MS analysis in presence of GSH; type: ADME; settings: pH 7.4, 1 µM; outline: as §2

T2 sequence (P09211 whole entry): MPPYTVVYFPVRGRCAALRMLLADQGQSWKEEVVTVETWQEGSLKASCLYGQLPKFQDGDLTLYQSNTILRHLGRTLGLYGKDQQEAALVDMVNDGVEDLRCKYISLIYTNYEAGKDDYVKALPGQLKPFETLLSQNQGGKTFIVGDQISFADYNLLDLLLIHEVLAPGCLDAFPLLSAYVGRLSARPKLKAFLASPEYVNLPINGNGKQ

In the case of CNc1ccc(C(=O)Oc2cc(O/N=[N+](\[O-])N(C)C)c([N+](=O)[O-])cc2C#N)cc1, the Activity (HL-60 [1]) is reported as “Active”, the IC50 (HL-60 [2]) is reported as 9 µM and the IC50 (U-937) is reported as 6.5 µM. For the same compound, the K [3] was 0.3 ×10⁻⁵ /s, the Ratio [4] was 1 and the Drug metabolism [5] was “metabolite_detected”. The Drug metabolism [6] was “metabolite_detected”, the Activity (HL-60 [7]) was “Active” and the NO yield [8] was over 1.9 mol/mol. The K [9] was 5.1 ×10⁻³ /s, the Activity (HL-60 [10]) was “Active” and the Activity (HL-60 [11]) was “Active”. The K [12] was 1.1 ×10⁻⁴ /s and the Drug metabolism [13] was “metabolite_detected”.
